Results collected from several papers.
Technique: competition with immobilised ligand
RPS6KA2 N-terminal kinase domain: Ribosomal protein S6 kinase alpha-2, N-terminal kinase domain (RPS6KA2, Homo sapiens, UniProt Q15349)
RPS6KA2 C-terminal kinase domain: Ribosomal protein S6 kinase alpha-2, C-terminal kinase domain (RPS6KA2, Homo sapiens, UniProt Q15349)

Compound | target | observed | concentration | remaining binding [%]
c1cncc(-c2cccc(Nc3nccc(NC4CCCCC4)n3)c2)c1 | RPS6KA2 N-terminal kinase domain | binding | 10 µM | 44
N#CC1(c2ccccn2)CCN(Cc2cc(C(=O)N3CCCC3)c(=O)n3ccccc23)CC1 | RPS6KA2 N-terminal kinase domain | cell-free assay | 1 µM | 88
CN(CCCC(F)(F)F)c1nccc(-c2cnn3ncccc23)n1 | RPS6KA2 C-terminal kinase domain | binding | 1 µM | 100
O=C(NCCCN1CCOCC1)c1ccc(Nc2ncc(Cl)c(-c3ccc(Cl)s3)n2)cc1 | RPS6KA2 C-terminal kinase domain | binding | 1 µM | 63
COc1cc(C(=O)N2CCC(N3CCN(C)CC3)CC2)ccc1Nc1ncc2c(n1)N(C)c1ccccc1C(=O)N2C | RPS6KA2 C-terminal kinase domain | binding | 10 µM | 7.5
C[C@@H](c1cccc(C#N)c1)n1cc(Cl)cc(C(N)=O)c1=N | RPS6KA2 C-terminal kinase domain | cell-free assay | 1 µM | 100
O=C(NCC1CCOCC1)c1n[nH]cc1NC(=O)c1c(F)cccc1F | RPS6KA2 N-terminal kinase domain | binding | 1 µM | 100
CN(C)c1nccc(-c2cnn3ncccc23)n1 | RPS6KA2 N-terminal kinase domain | binding | 1 µM | 100
O=C(c1ccc(Nc2ncc(Cl)c(-c3ccc(Cl)s3)n2)cc1)N1CCC(N2CCCC2)CC1 | RPS6KA2 C-terminal kinase domain | binding | 1 µM | 71
COc1cnc(Nc2cccc(S(N)(=O)=O)c2)nc1N1CCN(c2ccccc2)CC1 | RPS6KA2 C-terminal kinase domain | binding | 1 µM | 84
Cc1cnc(Nc2ccc(C(=O)N3CCC(N4CCCC4)CC3)cc2)nc1-c1cc2ccccc2s1 | RPS6KA2 N-terminal kinase domain | binding | 1 µM | 100
CCN1CCN(Cc2ccc(C(=O)Nc3ccc(C)c(Oc4ccc5c(c4)CC(=O)N5)c3)cc2C(F)(F)F)CC1 | RPS6KA2 C-terminal kinase domain | binding | 1 µM | 91
O=C(c1ccc(Nc2nccc(-c3cc4ccccc4s3)n2)cc1)N1CCC(N2CCCC2)CC1 | RPS6KA2 N-terminal kinase domain | binding | 1 µM | 100
C=CC(=O)N1CCC(C(=O)NCC(=O)N2CCN(c3nc(-c4cnc(N)nc4C(F)F)nc(N4CCOCC4)n3)CC2)CC1 | RPS6KA2 N-terminal kinase domain | binding | 1 µM | 82
O=C(Nc1cccnn1)N1CCC(=Cc2cccc(Oc3ccc(C(F)(F)F)cn3)c2)CC1 | RPS6KA2 C-terminal kinase domain | cell-free assay | 1 µM | 100
FC(F)(F)Oc1cccc(-c2cnc3ccc(-c4ccncc4)nn23)c1 | RPS6KA2 N-terminal kinase domain | binding | 5 µM | 79
c1cnn2ncc(-c3ccnc(N4CCC45COC5)n3)c2c1 | RPS6KA2 C-terminal kinase domain | binding | 1 µM | 85

Compound | target | observed | concentration | remaining binding [%]
C[C@@H](c1ccc(-n2cnc3c(N)ncnc32)cc1)N1CCc2nn(C)c(Cc3ccccc3)c2C1=O | RPS6KA2 N-terminal kinase domain | binding | 0.1 µM | 96
F[C@@H]1CCN(c2nccc(-c3cnn4ncccc34)n2)C1 | RPS6KA2 C-terminal kinase domain | binding | 1 µM | 91
O=C(NCCCN1CCOCC1)c1ccc(Nc2nccc(-c3cc4ccccc4s3)n2)cc1 | RPS6KA2 C-terminal kinase domain | binding | 1 µM | 16
CN(C)c1nccc(-c2cnc3ncccn23)n1 | RPS6KA2 C-terminal kinase domain | binding | 1 µM | 91
O=C(c1ccc(Nc2ncc(Cl)c(-c3cc4ccccc4s3)n2)cc1)N1CCC(N2CCCC2)CC1 | RPS6KA2 N-terminal kinase domain | binding | 1 µM | 100
CS(=O)(=O)c1cc(C2(NC(=O)c3cncc4c3cnn4-c3ccc(F)cc3)CC2)ccn1 | RPS6KA2 C-terminal kinase domain | cell-free assay | 1 µM | 88
CNC(=O)[C@@H]1CC[C@@H](n2c(-c3ccc4cnccc4c3)nc3ccc(C(=O)NCc4cccc(C(N)=O)c4)cc32)C1 | RPS6KA2 N-terminal kinase domain | binding | 1 µM | 100
CC1CCCN1c1nccc(-c2cnn3ncccc23)n1 (stereo not shown) | RPS6KA2 N-terminal kinase domain | binding | 1 µM | 100
CS(=O)(=O)N1CCCC(NC(=O)[C@H](CCC2CCCCC2)NC(=O)c2ccc(CNC(=O)c3cnc4ccccn34)cc2)C1 (stereo partly shown) | RPS6KA2 C-terminal kinase domain | cell-free assay | 0.1 µM | 94
COc1ncc2cc3ccccc3nc2c1C#N | RPS6KA2 N-terminal kinase domain | cell-free assay | 5 µM | 91
Nc1ncc2c(n1)-c1c([nH]c3ccc(C#CC4CC4)cc13)CCCC2 | RPS6KA2 N-terminal kinase domain | binding | 1 µM | 91
COc1ccc2c(O[C@@H]3C[C@H]4C(=O)N[C@]5(C(=O)O)CC5/C=C\CCCCC[C@H](NC(=O)OC5CCCC5)C(=O)N4C3)cc(-c3csc(NC(=O)C(C)C)n3)nc2c1C (stereo partly shown) | RPS6KA2 C-terminal kinase domain | cell-free assay | 1 µM | 100
COc1cnc(Nc2cccc(S(N)(=O)=O)c2)nc1N1CCN(c2ccccc2)C(=O)C1 | RPS6KA2 N-terminal kinase domain | binding | 1 µM | 96
CC(C)CC(=O)N1CCc2nc(-c3ccc(Br)cc3)nc(N(C)Cc3ccccc3)c2C1 | RPS6KA2 C-terminal kinase domain | cell-free assay | 0.1 µM | 100
O=C(Nc1c[nH]nc1C(=O)NC1CCNCC1)c1cc(F)cc(F)c1 | RPS6KA2 C-terminal kinase domain | binding | 1 µM | 100
N[C@@H]1CCN(c2nccc(-c3cnn4ncccc34)n2)C1 | RPS6KA2 N-terminal kinase domain | binding | 1 µM | 100
COCCOc1nc(-c2ccc(Cl)nc2)nc2c1CN(C(=O)c1ncn3ccccc13)CC2 | RPS6KA2 C-terminal kinase domain | cell-free assay | 0.1 µM | 100
